The source of these data is ChEMBL document CHEMBL1144241, “Deuterium isotope effects for the oxidation of 1-methyl-3-phenyl-3-pyrrolinyl analogues by monoamine oxidase B” (Bioorg Med Chem, 2008).

For series [1], the system named is Papio. Kind of series: Deuterium isotope effect on Vmax/Km for baboon liver mitochondrial MAOB assessed as oxidation of 1-methyl-3-(4-fluorophenyl-3-pyrroline by HPLC/UV analysis. The following applies: tested as the 2H-labelled form.
Series [2] concerns Papio. Nature of the series: Activity of baboon liver mitochondrial MAOB per mg of mitochondria by HPLC/UV analysis. In a few lines:
(§1)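 Enzyme source was baboon liver mitochondria (no MAO-A inactivation), at 0.15 mg protein/mL in 100 mM sodium phosphate, pH 7.4. Substrate oxalate salts were tested at eight concentrations, 12.5–2000 µM, for 10 min at 37 °C, then stopped with trichloroacetic acid and centrifuged. Pyrrolyl products were measured by HPLC-UV at 270 nm against calibration curves. Initial rates were fitted to Michaelis–Menten, in triplicate, mean ± SEM.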

Series [3] concerns Papio. Nature of the series: Activity of baboon liver mitochondrial MAOB by HPLC/UV analysis. In a few lines: as §1
Series [4] relates to Papio. Kind of series: Activity of baboon liver mitochondrial MAOB per mg of mitochondria assessed as oxidation of 1-methyl-3-(4-fluorophenyl-3-pyrroline by HPLC/UV analysis. The following applies: tested as the 2H-labelled form. In a few lines: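 Baboon liver mitochondrial fraction as MAO-B source (no MAO-A activity; protein by Bradford), 0.15 mg protein/mL, in 100 mM sodium phosphate pH 7.4. Substrate as oxalate salt at eight concentrations, 12.5–2000 µM. Incubated 10 min at 37 °C; stopped with trichloroacetic acid. Pyrrolyl product quantified by HPLC-UV at 270 nm against calibration curve. Triplicates; Michaelis–Menten fit for Km and Vmax (nmol/min-mg mitochondria).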

Series [5] can be described thus: Metabolic stability in (R)-deprenyl pre-inactivated baboon liver mitochondrial fraction assessed as pyrrolyl oxidation product at 50 uM after 10 mins by HPLC analysis. The series is classed as ADME, Papio.
Series [6] is described as follows: Metabolic stability in (R)-deprenyl pre-inactivated baboon liver mitochondrial fraction assessed as oxidation to 1-methyl-3-phenylpyrrole. It counts as ADME, Papio.
Series [7] deals with Papio. Kind of series: Ratio of Vmax to Km for baboon liver mitochondrial MAOB assessed as oxidation of 1-methyl-3-phenyl-3-pyrroline by HPLC/UV analysis. Particulars: tested as the 2H-labelled form. In a few lines: as §1
Series [8] concerns Papio. Kind of series: Activity of baboon liver mitochondrial MAOB per mg of mitochondria assessed as oxidation of 1-methyl-3-phenyl-3-pyrroline by HPLC/UV analysis. The following applies: tested as the 2H-labelled form. In outline:
as §1

With `CN1CC=C(c2ccc(F)cc2)C1`, the D(Vmax/Km) isotope effect in the series with Papio [1] turned out to be 3.37. Also, the Vmax (in general, the top rate of the reaction or transport when substrate is in excess) with Papio [2] is 15.7 nmol/min; in the series on Papio [2] (tested as the 2H-labelled form) it was 3.96 nmol/min. Moreover, the values for the Michaelis-Menten constant (Km) in the series with Papio [3] and in the series with Papio [3] (tested as the 2H-labelled form) were 87.2 µM and 73.8 µM, respectively. Also, the D(Km) isotope effect with Papio [4] is 1.19. The D(Vmax) isotope effect in the series with Papio [4] came to 3.98.
As to `[2H]C1=C(c2ccccc2)C([2H])([2H])N(C)C1([2H])[2H]`, the Activity in series [5] is on record as 2.6%.
Turning to `CN1CC=C(c2ccccc2)C1`, the Activity in series [6] was found to be 8.4%. The Vmax stood at 9.07 nmol/min in the series with Papio [2], 2.11 nmol/min with Papio [2] (tested as the 2H-labelled form) and 4.29 nmol/min in the series with Papio [8]. Also, the Vmax/Km with Papio [7] stood at 5.71 nmol/min.µM. Besides, the figures for the Km in the series with Papio [8], in the series with Papio [3] and in the series on Papio [3] (tested as the 2H-labelled form) were 0.8 µM, 118 µM and 157 µM, respectively.
